Screening data: PubChem BioAssay, SRMLSC
Yeast growth inh: chemicals that inhibit yeast BB579 growth in restrictive medium (lifespan-shortening candidates); S. cerevisiae BB579 growth, OD615, 48 h; inhibition, % at 10 µM; 0.51% of 140,000 active; AID 804;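 active means inhibition above a set limit, 3 SD over the mean compound inhibition, cut at about 44% in these data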
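System: Saccharomyces cerevisiae DeaD strain BB579, replicative lifespan model yeast | Buffer or medium: Restrictive glucose-based CSMM-D medium | Times: 4 h preincubation and 48 h exposure at 30 °C | Detection: OD615 turbidity measurement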
Yeast lifespan up: extends the lifespan of yeast | AID 775 | inhibition of the nicotinamide effect, % at 10 µM | 0.68% of 130,000 active | S. cerevisiae growth with nicotinamide, OD615; deaD strain in restrictive glucose medium;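 active means inhibition above a set limit, placed 3 SD over the median of all compounds, cut at about 26% in these data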
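System: DeaD-strain S. cerevisiae / Buffer or medium: CSMM-D, restrictive glucose (dextrose) synthetic minimal medium / Probe or stimulus: nicotinamide, 1.5 mM, co-present with compound / Compound: one concentration, 10 µM, DMSO 0.25% / Incubation: 48 h compound exposure at 30 °C, humidified / Technique: optical density (absorbance) at 615 nm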
PostGolgi yeast: growth inhibition of a yeast mutant, post-Golgi transport screen. post-Golgi transport phenotypic cell assay. inhibition, % at 10 µM. 0.9% of 98,000 active. AID 739;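 further: yeast cells grown in 1536-well plates; yeast grown about 18 h at 30C before absorbance read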
PostGolgi ctrl: inhibits growth of the yeast control strain; efflux-deficient yeast background strain, growth absorbance A615, 16 h; inhibition, % at 10 µM; 5% of 98,000 active; AID 738
Of the large screens only hits and unclear results are named; the others gave an inactive call. This excerpt belongs to a sample that is enriched for hits. Unless noted, no stated cut-off is given here; in the data, active means inhibition above about 30%; inactive means the rest.

COc1ccc(/C=C/C(=O)OC(C)CN2CCOCC2)cc1 (configuration not stated)	none
COc1cccc(NS(=O)(=O)c2c(C)cc(C)cc2C)c1	PostGolgi ctrl 32.0
CCOC(=O)c1c(NC(=O)C(C)N2CCN(S(=O)(=O)c3cccs3)CC2)sc2c1CCC(C)C2 (configuration not stated)	none (no result: PostGolgi yeast, PostGolgi ctrl)
CC(Sc1ccc(Cl)cc1)C(=O)Nc1ccc(S(=O)(=O)N2CCOCC2)cc1 (configuration not stated)	none
O=C(O)c1ccccc1OCCOc1ccccc1C(=O)O	PostGolgi ctrl 43.8
Cc1onc(-c2c(F)cccc2Cl)c1C(=O)Nc1sc2c(c1C(N)=O)CCC2	PostGolgi ctrl 32.9
O=C(c1cc2ccccc2o1)c1cccs1	PostGolgi ctrl 31
CC(=O)Nc1ccc(OCC(O)Cn2c3ccccc3c3ccccc32)c(C)c1 (configuration not stated)	PostGolgi ctrl 46
Cc1ccc(-c2nc3ccccc3s2)cc1S(=O)(=O)N1CCOCC1	PostGolgi ctrl 34
Cc1onc(-c2ccccc2Cl)c1C(=O)Nc1nc2c(s1)CCCC2	PostGolgi ctrl 43
O=C(CSc1nc(-c2ccc(F)cc2)cs1)N1CCc2ccccc21	none
CC(=O)N1CCC(N(CCN2CCOCC2)C(=S)Nc2cc(C)ccc2C)CC1	none (no result: PostGolgi yeast, PostGolgi ctrl)
O=C(CN1CCCC1)N1CCCc2c1c(=O)oc1ccc(OCc3ccccc3)cc21	PostGolgi ctrl 36
Cc1ccc2nc(NC(=O)CCCc3nc4ccccc4s3)sc2c1	PostGolgi ctrl 45
Cc1cc([N+](=O)[O-])nn1CCC(=O)NC1CCCCCC1	none (no result: PostGolgi yeast, PostGolgi ctrl)
Cc1cc(C)c(S(=O)(=O)Nc2ccc(OCC(=O)O)cc2)c(C)c1	PostGolgi ctrl 40.6
CCc1nc2sc3ccccc3c(=O)c2c(=O)n1CCOC	none
O=C(CSc1nnc(-c2ccco2)n1Cc1ccccc1)c1ccc(F)cc1	PostGolgi ctrl 32.1
CCC(=O)Nc1cccc(-c2cn3ccsc3n2)c1	none
CCc1ccc(Nc2nc(N)nc(CSc3nnnn3-c3ccccc3)n2)cc1	PostGolgi ctrl 37
CCN(c1ccccc1)c1nc2ccsc2c(=O)s1	none
Fc1ccccc1COc1cccc(/C=N/n2cnnc2)c1	none
COc1ccc(C(=O)Nc2ccc(S(=O)(=O)NCc3ccco3)cc2)cc1OC	PostGolgi ctrl 33
O=C(OCn1ncc(Cl)c(Cl)c1=O)c1cccc(C(F)(F)F)c1	Yeast growth inh 62, PostGolgi yeast 106, PostGolgi ctrl 42
O=C(CCl)c1ccc(Cc2ncc(C(F)(F)F)cc2Cl)s1	Yeast lifespan up 68, PostGolgi yeast 86
COC(=O)c1cc(CN2CCN(c3ccccc3C)CC2)ccc1O	PostGolgi ctrl 33
Oc1ccc(N=Nc2c(O)ccc3ccccc23)cc1	none
O=C1CN(C(=O)CCCc2c[nH]c3ccccc23)c2ccccc2N1	none
CCN(CC)c1nc2ccccc2nc1C(C#N)C(=O)NCCCOC (configuration not stated)	none
CCCc1cc(=O)n2[nH]c(C)cc2n1	none
CS(=O)(=O)N(Cc1ccccc1)c1ccccc1C(=O)N1CCN(c2ccccc2)CC1	none
Cc1ccc(-c2nnc(-c3ccccc3)c(N3CCOCC3)n2)cc1	none
COC(=O)/C(=C/c1cn(C)c2ccccc12)[N+](=O)[O-]	Yeast lifespan up 74
Cc1ccc(C)c(NC(=O)C(=O)NCc2ccccn2)c1	none (no result: PostGolgi yeast, PostGolgi ctrl)
O=C(NCC1CCCC(CNC(=O)N2CCc3ccccc32)C1)N1CCc2ccccc21 (configuration not stated)	none
CC(C)C(=O)Nc1cccc(-c2cn3ccsc3n2)c1	none
CCc1ccc2c(COC(=O)c3n[nH]c4ccccc34)cc(=O)oc2c1	PostGolgi ctrl 37
CCn1c(=N)n(CC(=O)c2cccc([N+](=O)[O-])c2)c2ccccc21	none (no result: PostGolgi yeast, PostGolgi ctrl)
COc1ccc(C(C)(C)C)cc1NC(=O)Nc1ccc2c(c1)OCO2	PostGolgi ctrl 71
CCN(CC)c1nc2ccccc2nc1C(C#N)C(=O)NCCc1ccccc1 (configuration not stated)	PostGolgi ctrl 32.9
O=C(/C=C/c1ccccc1Cl)NCc1cccs1	none (no result: PostGolgi yeast, PostGolgi ctrl)
COc1c(C)cc(Br)cc1C(=O)Nc1cccc(NC(=O)c2ccco2)c1	PostGolgi yeast 31, PostGolgi ctrl 56
CCOC(=O)c1sc2nccc(N(C)C)c2c1N=CNOCc1c(F)cccc1Cl	none
Clc1ccc(OCCOCCN2CCCCC2)c(Br)c1	PostGolgi yeast 42
COc1ccc(C(=O)O/N=C(\N)Cc2ccc(Cl)cc2)cc1OC	none
Cc1ccccc1C(=O)NNC1=NCCC1	Yeast lifespan up 29
C[N+]1(CC(=O)Nc2ccc(F)cc2)CCN(C(=O)c2ccco2)CC1	none
CCc1nnc(NC2=NCCC2)s1	PostGolgi ctrl 33.4
Cc1ccc(CCSc2ccc(C(C)C)cc2)cn1	none (no result: PostGolgi yeast, PostGolgi ctrl)
CC(C)(C)CC(=O)NC(=S)N1CCCCCC1	none
COc1ccc(S(=O)(=O)N2CCN(c3ccc4nnc(-c5ccc(F)cc5)n4n3)CC2)cc1	none
CCCCCNC(=O)c1cc(S(=O)(=O)N2CCCC2)ccc1F	none (no result: PostGolgi yeast, PostGolgi ctrl)
CCOC(=O)c1c(N2CCCCC2)c2ccccc2[nH]c1=O	none
O=C(CCN1CCC(c2ccccc2)C1)c1cccs1 (configuration not stated)	PostGolgi ctrl 39
CCSC1=NSC2=NC(=O)/C(=C\c3coc4ccccc4c3=O)C(=N)N12	Yeast lifespan up 38 (no result: PostGolgi yeast, PostGolgi ctrl)
c1ccc(-c2nnc(N3CCOCC3)nc2-c2ccccc2)cc1	PostGolgi ctrl 53.6
Cc1ccc(Nc2ncccc2C(=O)NCc2cccs2)c(C)c1	PostGolgi ctrl 44
c1ccc(Nc2nc(-c3ccccn3)cs2)cc1	none
COc1ccc(Br)cc1C(=O)Nc1cccc(NC(=O)c2ccco2)c1	PostGolgi ctrl 49
CCOC(=O)N1CCc2c(sc(NC(=O)c3ccc(S(=O)(=O)N4CCCC4)cc3)c2C#N)C1	none
Cn1c(=O)c2c(nc(N3CCNCC3)n2Cc2cccc3ccccc23)n(C)c1=O	none
Cc1ccc(C2CC(C(F)(F)F)n3nc(C(=O)NCCN4CCOCC4)cc3N2)cc1 (configuration not stated)	none
C=CCN(C(=O)COc1ccccc1)c1nnc(-c2ccncc2)s1	none
CCCc1nc(SCc2ccccn2)c2c(=O)n(C)c(=O)n(C)c2n1	none
N#CCC(=O)N/N=C1\CCCCC1C1CCCCC1 (configuration not stated)	none (no result: PostGolgi yeast, PostGolgi ctrl)
c1nc(N2CCOCC2)c2c3c(sc2n1)CCCC3	none
